Only some compounds are listed: those with a hit (about 2.1% of all), similar ones and a draw of the others.
EWS-Fli block: blocks EWS/Fli oncoprotein-driven transcription; A673 NR0B1-luciferase reporter, viability-normalised; inhibition, % at 12.6 µM; 350,000 compounds, 0.67% hits;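 active means mean inhibition of at least 50% after viability correction, with every replicate also passing that limit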;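 further: firefly luciferase signal divided by Alamar Blue viability fluorescence both relative to DMSO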
GSIS activator: primary screen for activators of insulin secretion dependent on glucose, INS-1E cells, GLuc reporter luminescence; AID 743287; 370,000 compounds, 0.61% hits; INS-1E GLuc reporter insulin secretion, 2-3 h; activation, % at 16.6 µM;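 active means lowest replicate activation of at least 40%, so every replicate reaches that level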;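 further: 0% = median of neutral control wells and 100% = median of IBMX positive control wells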
AF4-AF9 inh: inhibitors of human MLL-AF4/AF9 interaction | P42568 | AlphaScreen, biotin-AF4 peptide binding to FLAG-AF9 | inhibition, % at 10 µM | 350,000 compounds, 0.47% hits;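 active means every replicate reaching a set inhibition limit, whatever the replicate mean, cut at about 25% in these data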;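 further: 0% = plate neutral control median and 100% = total signal loss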
Target sequence (P42568 whole entry, looked up): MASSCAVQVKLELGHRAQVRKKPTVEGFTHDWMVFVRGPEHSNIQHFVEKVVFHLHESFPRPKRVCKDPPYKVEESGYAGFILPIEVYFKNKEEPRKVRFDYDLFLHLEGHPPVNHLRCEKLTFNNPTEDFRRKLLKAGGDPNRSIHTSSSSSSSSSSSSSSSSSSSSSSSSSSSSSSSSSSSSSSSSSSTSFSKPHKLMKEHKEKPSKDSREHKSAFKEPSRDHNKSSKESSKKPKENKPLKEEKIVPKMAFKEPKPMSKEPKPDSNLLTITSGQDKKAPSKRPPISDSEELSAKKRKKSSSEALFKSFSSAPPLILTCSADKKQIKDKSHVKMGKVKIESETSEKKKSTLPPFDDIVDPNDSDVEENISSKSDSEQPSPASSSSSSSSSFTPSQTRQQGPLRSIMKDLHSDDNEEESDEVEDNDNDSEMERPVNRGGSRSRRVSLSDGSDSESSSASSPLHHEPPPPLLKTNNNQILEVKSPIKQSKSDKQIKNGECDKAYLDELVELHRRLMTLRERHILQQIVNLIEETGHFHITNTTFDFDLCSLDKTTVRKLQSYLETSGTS
PGC1a acetyl inh: PGC1a acetylation modulation, inhibitor mode; AID 651687; U2OS PGC1a acetylation, AlphaScreen anti-acetyl-lysine; with virally co-expressed GCN5 acetyltransferase; 350,000 compounds, 0.17% hits; inhibition, % at 15.6 µM;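 active means every replicate shows inhibition of at least 40%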;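 further: 0% = neutral control wells and 100% = positive control wells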
PAX8 reporter: PAX8 transcriptional activity inhibition. AID 652154. 360,000 compounds, 1.2% hits. inhibition, % at 12.6 µM. RMG-I TPO-luciferase reporter, SteadyGlo, 24 h;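 active means mean replicate inhibition at least 60% with every replicate also reaching 60%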;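 further: luciferase light reporting Pax8 driven TPO promoter activity; plate controls were median of neutral control wells for no effect and mitoxantrone controls for full effect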
XiGFP reactiv: reactivates the inactive X chromosome in mouse fibroblasts; activation, % at 7.58 µM; XiGFP mouse fibroblasts, % GFP-positive cells imaging, 3 d; cells co-treated with 5-aza-dC sensitizer; scaled so ellipticine positive control = 100%; 360,000 compounds, 0.055% hits;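 active means mean normalized replicate activation at least 10% and every replicate at or above 10%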;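 further: 0% = median of on-plate neutral control wells and 100% = ellipticine 6 µM median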
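System: SV40-immortalized XiGFP fibroblast cells, line 68-5-11 / Incubation: 3-day compound exposure, then 15 min fixation at room temperature / Compound: single concentration per compound, delivered by pin transfer / Buffer or medium: DMEM plus 5-aza-dC sensitizer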
The depositor's hits bear a star; nt = not tested or not shown.

SMILES	EWS-Fli block	GSIS activator	AF4-AF9 inh	PGC1a acetyl inh	PAX8 reporter	XiGFP reactiv
CCNC(=O)C(=O)NCC1OCCCN1S(=O)(=O)c1ccc(F)cc1C (centres undefined)	nt	-14	-6	nt	-6	0
C[C@H](CO)N1C[C@H](C)[C@H](CN(C)C(=O)[C@H](Cc2ccccc2)N(C)C)OCc2ccccc2-c2c(n(C)c3ccccc23)C1=O	14	0	5	6	116*	0
COc1ccc(C(CCNCc2ccccc2)c2ccc(F)cc2)cc1 (centres undefined)	nt	-21	nt	-2	-5	0
O=C(O)CNc1nc(-c2ccccc2)c2cc([N+](=O)[O-])ccc2n1	nt	61*	nt	21	-18	0
ClC(Cl)(c1nnnn1-c1ccccc1)c1nnnn1-c1ccccc1	nt	139*	nt	30	24	0
C[C@@H]1CCCCO[C@H](CN(C)S(=O)(=O)c2ccc(Cl)cc2)[C@H](C)CN([C@H](C)CO)C(=O)c2cc(NS(=O)(=O)c3ccc(F)cc3)ccc2O1	4	-2	-1	-17	48	0
COC(=O)C1=CN(c2ccc3c(c2)OCO3)C(N)=C(C#N)C1c1cccc(F)c1 (centres undefined)	56*	-29	nt	nt	-5	0
CCc1cccc(NC(=O)C2CCN(S(=O)(=O)c3ccc4[nH]c(=O)ccc4c3)CC2)c1	11	2	40*	-16	-17	0
CCOC(=O)CCS(=O)(=O)c1nc(-c2ccccc2)cc(C(F)(F)F)n1	nt	nt	nt	68*	nt	nt
O=S(=O)(/C(=C/c1ccc(C(F)(F)F)cc1)c1nc2ccccc2[nH]1)c1ccccc1	nt	-29	nt	nt	115*	0
Cc1ccc(NC(=O)CN(C(=O)N2CCN(C)CC2)S(=O)(=O)c2ccc(C)cc2)cc1	1	45*	-1	nt	-11	0
COc1ccc(C2=NN(C(=O)c3cccs3)C(c3ccccc3OC)C2)cc1OC (centres undefined)	13	18	4	-1	5	0
Cc1ccc(S(=O)(=O)N(C)C[C@H]2Oc3ccc(NC(=O)C4CCCCC4)cc3CC(=O)N([C@@H](C)CO)C[C@@H]2C)cc1	1	-6	-2	4	nt	0
Cn1c(=O)[nH]c(=O)c2c1nc(Br)n2Cc1cccc(Br)c1	56*	5	3	-48	73*	0
O=Nc1ccc(O)c2ncccc12	72*	-33	-1	-245	0	0
CCC1=Nc2cc(C(=O)NCc3cccnc3)ccc2Sc2ccc(C)cc21	65*	7	3	-13	27	1
Cc1cc(C(=O)Nc2cccc3c2O[C@H](CN(C)Cc2ccc(-c4ccccc4)cc2)[C@H](C)CN([C@@H](C)CO)C3=O)n(C)n1	-7	-37	-3	2	11	0
O=c1c2ccccc2nc(-c2ccco2)n1/N=C/c1ccco1	nt	54*	nt	-3	nt	nt
C[C@@H]1CCCCO[C@H](CN(C)S(=O)(=O)c2ccccc2)[C@H](C)CN([C@@H](C)CO)C(=O)c2cc(NS(=O)(=O)c3ccc(Cl)cc3)ccc2O1	-9	-13	-2	-26	81*	0
Cn1c(=O)c(/C=C/c2ccccc2)nc2ccccc21	-25	-22	nt	nt	-58	0
C[C@@H]1CN([C@H](C)CO)C(=O)c2cc(NC(=O)CCN3CCOCC3)ccc2O[C@@H]1CN(C)S(=O)(=O)c1ccc(F)cc1	1	37	-4	11	-13	0
CC(C)n1cc(/C(N)=N/O)c(=O)n(Cc2ccccc2)c1=O	3	61*	-4	-6	-1	0
COc1ccc2c3c(n(C)c2c1)[C@H](CO)NCC31CN(CC2CC2)C1	-5	17	19	nt	nt	0
C=C1C(=O)O[C@H]2[C@H]1[C@@H](O)CC(=C)[C@@H]1CC(=O)[C@@H](C)[C@H]21	nt	nt	nt	-72	nt	nt
C[C@H]1CN([C@@H](C)CO)C(=O)c2cc(NC(=O)Nc3cccc4ccccc34)ccc2O[C@H]1CN(C)S(=O)(=O)c1ccccc1	15	6	-1	2	45	-1
SMILES	EWS-Fli block	GSIS activator	AF4-AF9 inh	PGC1a acetyl inh	PAX8 reporter	XiGFP reactiv
C[C@H](CO)N1C[C@H](C)[C@@H](CN(C)C(=O)Nc2ccc(F)cc2)OCc2ccccc2-c2c(n(C)c3ccccc23)C1=O	7	10	3	-1	100*	-1
CC(C)(C)[S@@](=O)N1Cc2cc(C(=O)NCc3ccccc3F)nc(-c3cccc(-c4ccncc4)c3)c2[C@H]1CCO	6	-61	-4	13	24	0
O=C(Nc1cccc(F)c1)N1CCCCN2[C@@H](CO)[C@@H](c3ccc(-c4ccccc4F)cc3)[C@@H]2C1	43	-9	5	-8	114*	0
COc1ccc(C#Cc2c(-c3ccc(OC)cc3)oc3ccc(-c4ccc(OC)cc4)cc23)cc1	-11	14	2	nt	-5	0
Cc1cc(C)c(C#N)c(SCC(=O)c2ccccc2)n1	-1	3	1	nt	3	0
O=C(N[C@H]1CC[C@@H](CCNS(=O)(=O)c2ccc(F)cc2)O[C@@H]1CO)C1CCOCC1	-1	6	3	1	1	0
C[C@H](O)C#Cc1cnc2c(c1)C(=O)N([C@H](C)CO)C[C@H](C)[C@H](CN(C)C(=O)c1ccccc1)O2	-11	-3	0	-6	nt	-1
CO[C@@H]1CN(C)C(=O)c2ccc(NC(=O)C3CCOCC3)cc2OC[C@@H](C)NC[C@@H]1C	4	-8	nt	13	nt	0
Cc1cccc(NC(=S)N/N=C/c2ccc([N+](=O)[O-])s2)c1	nt	nt	nt	-26	nt	nt
CC(C)NC(=O)N(C)C[C@H]1Oc2c(cccc2N(C)C)C(=O)N(C)C[C@@H]1C	nt	18	nt	nt	nt	0
CCOc1ccc(CCNS(=O)(=O)c2c(C)nc3scc(C)n3c2=O)cc1OCC	9	52*	-1	21	-2	0
CC(=O)c1cccc(NC(=O)Nc2cccnc2)c1	nt	12	nt	50*	nt	nt
COc1ccc(C2CC(c3cccs3)=NN2C(=O)c2ccccc2)cc1OC (centres undefined)	-3	5	14	nt	-2	0
Cc1ccc(S(=O)(=O)N(CC(=O)Nc2ccc(C)cc2C)C(=O)N2CCN(C)CC2)cc1	-9	221*	-1	-14	-11	0
C[C@@H]1CCCCO[C@@H](CN(C)S(=O)(=O)c2ccc(F)cc2)[C@H](C)CN([C@H](C)CO)C(=O)c2cc(NC(=O)Nc3ccc(C(F)(F)F)cc3)ccc2O1	10	28	-2	-6	73*	0
C[C@@H]1CCCCO[C@H](CN(C)S(=O)(=O)c2ccc(Cl)cc2)[C@H](C)CN([C@@H](C)CO)C(=O)c2cc(NS(=O)(=O)c3ccc(F)cc3)ccc2O1	4	-9	-3	1	83*	0
CC(C)c1c(O)c2c(n(-c3ccccc3)c1=O)CCCC2	nt	61*	nt	nt	0	0
Cc1nc(Cl)c2c(n1)NC(=O)CO2	11	-1	-1	5	-5	0

Screens from PubChem BioAssay.
